Experiments:
[1] = In vitro dissolution / drug release study; type: physicochemical; settings: 0.1 M phosphate buffer pH 6.8, 37±0.5 °C, dialysis bag, up to 12 h
How it was run: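 Free test compound, its cyclodextrin complex and the complex-loaded chitosan nanoparticles were placed in dialysis bags presoaked overnight. Medium was 100 mL of 0.1 M phosphate buffer, pH 6.8, at 37±0.5 °C. Samples were 0.45 µm filtered and assayed by UV at 388 nm.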

α-glucosidase enzyme = experiment: Alpha-glucosidase enzyme inhibition activity; type: biochemical; settings: concentration not given
How it was run: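 Enzyme was 0.02 U/μL α-glucosidase in 0.2 M sodium phosphate buffer, pH 6.8. Enzyme and buffer were preincubated 20 min with test compound in DMSO at 1000, 500, 250, 125 or 62.5 μg/mL. 0.02 M PNPG substrate was added for a further 30 min. The reaction was stopped with 0.2 M Na2CO3. Released p-nitrophenol was read at 405 nm and % inhibition calculated by formula.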

[2] = In vivo pharmacokinetic study, single oral dose, EPL in rabbit plasma by HPLC; parameters: species or system rabbits (Oryctolagus cuniculus)
How it was run: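 Non-pregnant adult rabbits (2.5±0.1 kg) in three groups of six got a single oral dose of free compound, complex or nanoparticles. Jugular blood went into EDTA at set times, was spun 12,000 rpm 30 min, and plasma stored −70 °C. Perchloric acid precipitation preceded C18 HPLC (acetonitrile:KH2PO4 60:40, pH 4.0; 388 nm; plasma calibration 0.02–10 μg/mL). Non-compartmental log-linear trapezoidal analysis gave parameters; mean±SD.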

CC(/C=C1\SC(=S)N(CC(=O)O)C1=O)=C\c1ccccc1 [EPL, Epalrestat]
cumulative drug release (%) [1]: 20–25% | potency against α-glucosidase enzyme inhibition (α-glucosidase enzyme): greater than 70% | Cmax ([2]; plasma, po): 4750 ± 3640 ng/mL | AUC ([2]; plasma, po, AUC0-α, single oral dose, mean±SD): 192 ± 165 µg·h/mL | AUC0-α ([2]; single oral dose, mean±SD): 191.5 ± 164.63 µg·h/mL | MRT ([2]; single oral dose, mean±SD): 47.22±3.88 H | T1/2 (elimination half-life) ([2]; single oral dose, mean±SD): 4 H

— paper PMC8721161 (International Journal of Nanomedicine, 2021)
